{"source": "paper PMC2843780", "about": "(Bioorganic & medicinal chemistry letters, 2010)", "key": {"[1]": {"tested_on": "M1", "details": "cited from earlier work; for IC50: read-out: M1 IC50, MLSCN screen hit"}, "[2]": {"biological_target": "hM3 (Homo sapiens, UniProt P20309)", "sequence (P20309 whole entry)": "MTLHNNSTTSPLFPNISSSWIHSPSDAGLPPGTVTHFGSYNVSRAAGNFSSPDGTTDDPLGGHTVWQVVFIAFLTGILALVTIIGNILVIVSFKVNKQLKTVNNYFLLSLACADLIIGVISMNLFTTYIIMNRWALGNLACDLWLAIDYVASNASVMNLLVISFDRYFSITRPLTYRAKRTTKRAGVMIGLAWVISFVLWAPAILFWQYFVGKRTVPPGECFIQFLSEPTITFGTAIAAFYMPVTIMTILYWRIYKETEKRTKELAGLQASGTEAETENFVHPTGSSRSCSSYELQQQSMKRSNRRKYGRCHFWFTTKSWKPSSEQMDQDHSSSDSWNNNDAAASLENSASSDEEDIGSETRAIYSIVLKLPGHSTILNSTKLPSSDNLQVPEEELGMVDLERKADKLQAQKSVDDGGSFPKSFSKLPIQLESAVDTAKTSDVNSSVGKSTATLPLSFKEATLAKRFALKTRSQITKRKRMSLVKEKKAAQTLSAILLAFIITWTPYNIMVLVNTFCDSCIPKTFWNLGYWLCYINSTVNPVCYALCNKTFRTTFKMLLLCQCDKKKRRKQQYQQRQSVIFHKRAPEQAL", "experiment": "calcium mobilization assay, hM3 CHO-K1 cells", "format": "cell-based"}, "[3]": {"biological_target": "T1, hM5 (Homo sapiens, UniProt P08912)", "T1 sequence (P08912 1-532)": "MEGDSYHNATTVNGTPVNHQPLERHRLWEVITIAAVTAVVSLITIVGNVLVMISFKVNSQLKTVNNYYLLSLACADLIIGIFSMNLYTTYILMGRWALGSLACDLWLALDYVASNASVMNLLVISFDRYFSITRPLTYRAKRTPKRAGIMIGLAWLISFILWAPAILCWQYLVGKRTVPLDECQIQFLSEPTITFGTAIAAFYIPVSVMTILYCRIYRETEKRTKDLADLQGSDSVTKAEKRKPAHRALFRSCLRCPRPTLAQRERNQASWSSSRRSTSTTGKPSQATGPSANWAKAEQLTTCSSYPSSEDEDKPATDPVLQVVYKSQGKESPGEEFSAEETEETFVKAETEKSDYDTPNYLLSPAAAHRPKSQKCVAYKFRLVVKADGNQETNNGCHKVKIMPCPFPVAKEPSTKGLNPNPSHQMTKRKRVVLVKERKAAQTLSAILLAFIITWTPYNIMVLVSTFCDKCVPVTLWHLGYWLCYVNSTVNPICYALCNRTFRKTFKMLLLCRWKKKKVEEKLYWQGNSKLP", "experiment": "calcium mobilization assay, hM5 CHO-K1 cells", "format": "cell-based", "details": "compound at 10 μM", "in_short": "(§1)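 CHO-K1 cells stably expressing human receptor (M2 line also stably transfected with Gqi5 chimeric G protein so it signals through calcium; M5 line without chimera) were plated overnight. Cells were loaded with 2 μM Fluo-4 AM in HBSS/20 mM HEPES/2.5 mM probenecid, pH 7.4, for 45 min at 37°C, then dye was replaced with buffer. Cells were pre-incubated with 10 μM test compound, then given sub-maximal acetylcholine or carbachol. Signal was normalized to baseline and expressed as % of maximal acetylcholine response.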"}, "[4]": {"biological_target": "T2, hM2 (Homo sapiens, UniProt P08172)", "T2 sequence (P08172 1-466)": "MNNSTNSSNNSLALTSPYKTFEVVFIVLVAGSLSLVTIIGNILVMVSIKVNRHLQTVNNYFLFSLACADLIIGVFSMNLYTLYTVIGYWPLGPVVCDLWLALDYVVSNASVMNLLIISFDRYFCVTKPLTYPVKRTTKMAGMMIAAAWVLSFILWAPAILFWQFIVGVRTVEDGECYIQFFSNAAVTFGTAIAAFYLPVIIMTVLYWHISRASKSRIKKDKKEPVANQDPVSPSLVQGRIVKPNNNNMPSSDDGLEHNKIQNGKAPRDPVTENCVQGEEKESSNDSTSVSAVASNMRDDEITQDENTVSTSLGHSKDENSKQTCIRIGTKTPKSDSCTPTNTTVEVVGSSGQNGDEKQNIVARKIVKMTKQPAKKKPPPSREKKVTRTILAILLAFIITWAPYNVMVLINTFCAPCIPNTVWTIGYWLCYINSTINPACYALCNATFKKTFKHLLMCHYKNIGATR", "experiment": "calcium mobilization assay, hM2 CHO cells with Gqi5 chimeric G protein", "format": "cell-based", "details": "compound at 10 μM", "in_short": "as §1"}}, "note": "Where two headings read alike, the source gives them in different places."}
{"molecule": "CCN1CCN(c2ccc(NC(=O)CCC3CCCC3)cc2Cl)CC1", "note": "[Compound 5]", "values": [{"measurement": "selectivity versus M4", "setting": "[1]; M1 over M4", "result": "> 340", "unit": "fold"}, {"measurement": "IC50", "setting": "[1]", "result": 0.441, "unit": "µM"}]}
{"molecule": "CCN1CCN(c2ccc(NC(=O)c3ccccc3)cc2Cl)CC1", "note": "[Compound 6]", "values": [{"measurement": "selectivity versus M2-M5", "setting": "[1]; M1 over M2-M5", "result": "> 30", "unit": "fold"}, {"measurement": "IC50", "setting": "[1]; original sample", "result": 5, "unit": "µM"}]}
{"molecule": "CCN1CCN(c2ccc(NC(=O)c3ccccc3Cl)cc2Cl)CC1", "note": "[Compound 8a]", "values": [{"measurement": "IC50", "setting": "[2]", "result": 8.2, "unit": "µM"}]}
{"molecule": "CCN1CCN(c2ccc(NC(=O)c3cc(C(F)(F)F)cc(C(F)(F)F)c3)cc2Cl)CC1", "note": "[Compound 8i]", "values": [{"measurement": "effect on an ACh EC80 on M5", "setting": "[3]", "result": "little effect"}, {"measurement": "effect on an ACh EC80 on M2", "setting": "[4]", "result": "little effect"}, {"measurement": "effect on an ACh EC80 on M3", "setting": "[2]; compound at 10 μM", "result": "little effect"}]}
